Here are results for nine compounds from ChEMBL document CHEMBL3272095, “Synthesis and antiviral activity of 5- and 5'-substituted thymidine analogs” (J Med Chem, 1976).

Structures are written as SMILES.

The test system of series [1] is Human alphaherpesvirus 1. The series is described as follows: Antiviral activity against Herpes simplex virus 1 infected in African green monkey Vero cells assessed as viral titer at 400 uM after 40 hrs by plaque formation assay relative to control. Type of series: functional. A digest of the protocol:
(§1)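 After a 1 h adsorption at 37 °C, inoculum was removed, cells were PBS-washed, and medium with or without compound was added. Incubation was 40 h at 37 °C. Cultures were freeze-thawed three times, and lysate yield was titrated by plaque assay on Vero. Pfu given as % of drug-free culture.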

Series [2] is described as follows: Cytotoxicity against mouse Sarcoma 180 cells assessed as cell viability at 400 uM after 18 to 42 hrs relative to control.
The next series concerns Vero. Description: Cytotoxicity against African green monkey Vero cells assessed as inhibition of replication. The class given is cell-based. To be noted: chlorocebus sabaeus.
Series [3] can be described thus: Cytotoxicity against mouse Sarcoma 180 cells assessed as cell viability at 100 uM after 18 to 24 hrs relative to control. Type of series: cell-based. To be noted: in the assay text read “18 to 42 hrs” for “18 to 24 hrs”, read-out: Activity. A digest of the protocol:
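Sarcoma 180 cells were grown in medium with horse serum at 37 °C under humidified 5% CO2–95% air, with a generation time of about 18 h. Compound was added to exponentially growing cultures at about 2 × 10^4 cells/ml. The increase in cell number was measured after 18 and 42 h, and percent inhibition was calculated relative to a drug-free control.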

Series [4] relates to Human alphaherpesvirus 1. The series is described as follows: Antiviral activity against Herpes simplex virus 1 infected in African green monkey Vero cells assessed as viral titer at 200 uM after 40 hrs by plaque formation assay relative to control. Type of series: functional. A digest of the protocol:
as §1

Regarding `Cc1cn([C@H]2C[C@H](O)[C@@H](CN)O2)c(=O)[nH]c1=O`, the Activity in the series on Human alphaherpesvirus 1 [1] was 3%; in the series with Vero, “Non-toxic”. Also, in series [2], the viability at 400 µM was 100%.
Turning to `[N-]=[N+]=NC[C@H]1O[C@@H](n2cc(Br)c(=O)[nH]c2=O)C[C@@H]1O`, the Activity in the series on Human alphaherpesvirus 1 [1] is 54%. In addition, in series [2], the viability at 400 µM was found to be 100%.
As to `NC[C@H]1O[C@@H](n2cc(Cl)c(O)nc2=O)C[C@@H]1O`, the Activity was 29% in the series on Human alphaherpesvirus 1 [1] and “Non-toxic” with Vero. Moreover, in series [2], the viability at 400 µM is 100%.
For `Cc1ccc(S(=O)(=O)OC[C@H]2O[C@@H](n3cc(Cl)c(=O)[nH]c3=O)C[C@@H]2O)cc1`, the viability at 100 µM in series [3] amounted to 65%.
For `[N-]=[N+]=NC[C@H]1O[C@@H](n2cc(I)c(=O)[nH]c2=O)C[C@@H]1O`, in the series with Human alphaherpesvirus 1 [1], the Activity was found to be 60%. For the same compound, in series [2], the viability at 400 µM was determined as 100%.
In the same order, the values of `[N-]=[N+]=NC[C@H]1O[C@@H](n2cc(Cl)c(=O)[nH]c2=O)C[C@@H]1O` are 81% and 100%.
Turning to `Cc1ccc(S(=O)(=O)OC[C@H]2O[C@@H](n3cc(Br)c(=O)[nH]c3=O)C[C@@H]2O)cc1`, the viability at 100 µM in series [3] turned out to be 65%.
As for `NC[C@H]1O[C@@H](n2ccc(=O)[nH]c2=O)C[C@@H]1O`, the Activity in the series on Human alphaherpesvirus 1 [1] is 101%. Besides, the viability at 400 µM in series [2] came out at 100%.
Turning to `NC[C@H]1O[C@@H](n2cc(Br)c(O)nc2=O)C[C@@H]1O`, the Activity entry with Vero is given as “Non-toxic”; in the series with Human alphaherpesvirus 1 [4], 1%.
